# Test results taken from ChEMBL document CHEMBL5058577, “EUbOPEN Chemogenomics Library 2 (Multiplex)” (2022).
# Tested on: U2OS
# Assay: Multiplex assay against U2OS
# Type: toxicity, cell-based
# Conditions: human
# Method in brief: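 Tubulin, mitochondrial-mass and membrane-permeability phenotypes are per cents of healthy-nucleus cells. Cells were gated by CellPathfinder machine learning into Hoechst high-intensity objects or normal cells, normal cells into healthy, pyknosed or fragmented nuclei, and pyknosed cells into mitotic or apoptotic. Before that, live cells stained at seeding with Hoechst33342, BioTracker Green Microtubule Cytoskeleton Dye, MitoTracker Red and Annexin V Alexa Fluor 680 were imaged on a CQ1 microscope at 37°C and 5% CO2 after compound addition.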
# [1] = 12 h, 1 µM, compound concentration 1 uM, replicate 1
# [2] = 12 h, 1 µM, compound concentration 1 uM, replicate 2
# [3] = 12 h, 10 µM, compound concentration 10 uM, replicate 1
# [4] = 12 h, 10 µM, compound concentration 10 uM, replicate 2
# [5] = 24 h, 1 µM, compound concentration 1 uM, replicate 1
# [6] = 24 h, 1 µM, compound concentration 1 uM, replicate 2
# [7] = 24 h, 10 µM, compound concentration 10 uM, replicate 1
# [8] = 24 h, 10 µM, compound concentration 10 uM, replicate 2
# [9] = 48 h, 1 µM, compound concentration 1 uM, replicate 1
# [10] = 48 h, 1 µM, compound concentration 1 uM, replicate 2
# [11] = 48 h, 10 µM, compound concentration 10 uM, replicate 1
# [12] = 48 h, 10 µM, compound concentration 10 uM, replicate 2
structure (smiles),measurement,setting,value
CN1CCN(c2cc(-c3ccccc3)nc(N)n2)CC1,Population Apoptotic (%),[1],80%
same,Population Fragmented Nuclei (%),[1],32%
same,Population Healthy Nuclei (%),[1],61%
same,Population Hoechst High Intensity Objects (%),[1],2%
same,Population Membrane Permeable-Phenotype (%),[1],5%
same,Population Mitochondria Different-Phenotype (%),[1],2%
same,Population Mitotic Cells (%),[1],20%
same,Population Normal (%),[1],97%
same,Population Pyknosed Nuclei (%),[1],6%
same,Population Tubulin-Different-Phenotype (%),[1],2%
same,Total Cell Count,[1],235
same,Population Apoptotic (%),[2],62%
same,Population Fragmented Nuclei (%),[2],17%
same,Population Healthy Nuclei (%),[2],76%
same,Population Hoechst High Intensity Objects (%),[2],1%
same,Population Membrane Permeable-Phenotype (%),[2],7%
same,Population Mitochondria Different-Phenotype (%),[2],5%
same,Population Mitotic Cells (%),[2],37%
same,Population Normal (%),[2],98%
same,Population Pyknosed Nuclei (%),[2],5%
same,Population Tubulin-Different-Phenotype (%),[2],11%
same,Total Cell Count,[2],141
same,Population Apoptotic (%),[3],86%
same,Population Fragmented Nuclei (%),[3],30%
same,Population Healthy Nuclei (%),[3],63%
same,Population Hoechst High Intensity Objects (%),[3],0%
same,Population Membrane Permeable-Phenotype (%),[3],5%
same,Population Mitochondria Different-Phenotype (%),[3],3%
same,Population Mitotic Cells (%),[3],13%
same,Population Normal (%),[3],99%
same,Population Pyknosed Nuclei (%),[3],6%
same,Population Tubulin-Different-Phenotype (%),[3],3%
same,Total Cell Count,[3],252
same,Population Apoptotic (%),[4],73%
same,Population Fragmented Nuclei (%),[4],8%
same,Population Healthy Nuclei (%),[4],80%
same,Population Hoechst High Intensity Objects (%),[4],1%
same,Population Membrane Permeable-Phenotype (%),[4],10%
same,Population Mitotic Cells (%),[4],26%
same,Population Normal (%),[4],98%
same,Population Pyknosed Nuclei (%),[4],10%
same,Population Tubulin-Different-Phenotype (%),[4],7%
same,Total Cell Count,[4],139
same,Population Apoptotic (%),[5],86%
same,Population Fragmented Nuclei (%),[5],25%
same,Population Healthy Nuclei (%),[5],65%
same,Population Hoechst High Intensity Objects (%),[5],1%
same,Population Membrane Permeable-Phenotype (%),[5],7%
same,Population Mitochondria Different-Phenotype (%),[5],1%
same,Population Mitotic Cells (%),[5],13%
same,Population Normal (%),[5],98%
same,Population Pyknosed Nuclei (%),[5],8%
same,Population Tubulin-Different-Phenotype (%),[5],4%
same,Total Cell Count,[5],278
same,Population Apoptotic (%),[6],80%
same,Population Fragmented Nuclei (%),[6],21%
same,Population Healthy Nuclei (%),[6],73%
same,Population Membrane Permeable-Phenotype (%),[6],6%
same,Population Mitotic Cells (%),[6],20%
same,Population Pyknosed Nuclei (%),[6],5%
same,Population Tubulin-Different-Phenotype (%),[6],9%
same,Total Cell Count,[6],177
same,Population Apoptotic (%),[7],100%
same,Population Fragmented Nuclei (%),[7],23%
same,Population Healthy Nuclei (%),[7],69%
same,Population Hoechst High Intensity Objects (%),[7],1%
same,Population Membrane Permeable-Phenotype (%),[7],9%
same,Population Mitochondria Different-Phenotype (%),[7],3%
same,Population Mitotic Cells (%),[7],0%
same,Population Normal (%),[7],98%
same,Population Pyknosed Nuclei (%),[7],6%
same,Population Tubulin-Different-Phenotype (%),[7],7%
same,Total Cell Count,[7],287
same,Population Apoptotic (%),[8],81%
same,Population Fragmented Nuclei (%),[8],12%
same,Population Healthy Nuclei (%),[8],80%
same,Population Hoechst High Intensity Objects (%),[8],2%
same,Population Membrane Permeable-Phenotype (%),[8],4%
same,Population Mitochondria Different-Phenotype (%),[8],4%
same,Population Mitotic Cells (%),[8],18%
same,Population Normal (%),[8],97%
same,Population Tubulin-Different-Phenotype (%),[8],2%
same,Total Cell Count,[8],166
same,Population Apoptotic (%),[9],83%
same,Population Fragmented Nuclei (%),[9],21%
same,Population Healthy Nuclei (%),[9],69%
same,Population Hoechst High Intensity Objects (%),[9],2%
same,Population Membrane Permeable-Phenotype (%),[9],5%
same,Population Mitochondria Different-Phenotype (%),[9],1%
same,Population Mitotic Cells (%),[9],16%
same,Population Normal (%),[9],97%
same,Population Pyknosed Nuclei (%),[9],9%
same,Population Tubulin-Different-Phenotype (%),[9],2%
same,Total Cell Count,[9],409
same,Population Apoptotic (%),[10],69%
same,Population Fragmented Nuclei (%),[10],19%
same,Population Healthy Nuclei (%),[10],75%
same,Population Hoechst High Intensity Objects (%),[10],3%
same,Population Mitochondria Different-Phenotype (%),[10],2%
same,Population Mitotic Cells (%),[10],30%
same,Population Normal (%),[10],96%
same,Population Pyknosed Nuclei (%),[10],5%
same,Population Tubulin-Different-Phenotype (%),[10],7%
same,Total Cell Count,[10],267
same,Population Apoptotic (%),[11],100%
same,Population Fragmented Nuclei (%),[11],19%
same,Population Healthy Nuclei (%),[11],71%
same,Population Hoechst High Intensity Objects (%),[11],1%
same,Population Membrane Permeable-Phenotype (%),[11],5%
same,Population Mitochondria Different-Phenotype (%),[11],3%
same,Population Mitotic Cells (%),[11],0%
same,Population Normal (%),[11],98%
same,Population Pyknosed Nuclei (%),[11],8%
same,Population Tubulin-Different-Phenotype (%),[11],6%
same,Total Cell Count,[11],420
same,Population Apoptotic (%),[12],88%
same,Population Fragmented Nuclei (%),[12],11%
same,Population Healthy Nuclei (%),[12],78%
same,Population Membrane Permeable-Phenotype (%),[12],2%
same,Population Mitotic Cells (%),[12],12%
same,Population Pyknosed Nuclei (%),[12],10%
same,Population Tubulin-Different-Phenotype (%),[12],1%
same,Total Cell Count,[12],254
